In ChEMBL document CHEMBL1140080, “Adamantyl-substituted retinoid-derived molecules that interact with the orphan nuclear receptor small heterodimer partner: effects of replacing the 1-adamantyl or hydroxyl group on inhibition of cancer cell growth, induction of cancer cell apoptosis, and inhibition of SRC homology 2 …” (J Med Chem, 2008):

Tests used:
MDA-MB-231 [1] = assay: Antiproliferative activity against human MDA-MB-231 cells at 2.5 uM after 72 hrs by MTT assay; format: functional; settings: MDA-MB-231, 72 h
Outline: (§1)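 Cells attached for 24 h, then exposed 72 h to analogue in Me2SO or Me2SO alone (final Me2SO 0.1%), with media and compound renewed after 48 h. Viable cells were measured by MTS tetrazolium reduction in three replicates. Top concentration tested per compound was 2.5, 5, 10, 20 or 100 μM.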

[2] = molecular target: T1, Tyrosine-protein phosphatase non-receptor type 11 (Homo sapiens, UniProt Q06124); assay: Inhibition of SHP2 overexpressed in human KG1 cells; format: cell-based, KG-1
T1 sequence (Q06124 whole entry): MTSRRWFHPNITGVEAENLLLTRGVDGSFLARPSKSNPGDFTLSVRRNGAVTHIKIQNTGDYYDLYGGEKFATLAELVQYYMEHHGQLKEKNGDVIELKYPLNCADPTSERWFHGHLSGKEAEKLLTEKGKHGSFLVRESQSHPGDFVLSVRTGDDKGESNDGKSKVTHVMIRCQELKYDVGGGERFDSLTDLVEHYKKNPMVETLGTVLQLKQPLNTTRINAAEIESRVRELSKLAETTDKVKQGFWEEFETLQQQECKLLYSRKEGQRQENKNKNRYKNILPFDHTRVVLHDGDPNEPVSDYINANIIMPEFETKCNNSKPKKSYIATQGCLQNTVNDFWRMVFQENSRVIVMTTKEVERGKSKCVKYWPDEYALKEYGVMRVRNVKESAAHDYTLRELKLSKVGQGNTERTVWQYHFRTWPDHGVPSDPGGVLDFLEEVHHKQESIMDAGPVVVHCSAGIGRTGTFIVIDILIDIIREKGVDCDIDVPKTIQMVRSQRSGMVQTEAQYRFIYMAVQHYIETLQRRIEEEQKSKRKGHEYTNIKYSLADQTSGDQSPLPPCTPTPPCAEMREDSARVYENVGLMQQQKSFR
Outline: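 Shp-2 PTP activity was measured as hydrolysis of the fluorogenic substrate 6,8-difluoro-4-methylumbelliferyl phosphate in the presence of analogue in Me2SO or Me2SO alone (final concentration 5%).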

[3] = Antiproliferative activity against human H292 cells after 72 hrs by MTT assay; format: functional, cell-based; settings: NCI-H292, 72 h; outline: as §1
MDA-MB-231 [4] = assay: Induction of apoptosis in human MDA-MB-231 cells at 2.0 uM after 96 hrs by acridine orange staining; format: functional
Outline: (§2)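 KG-1, HL-60R (24 h) or MDA-MB-231 (96 h) cells in 5% FBS medium attached overnight, then were treated with analogue in Me2SO or vehicle (final 0.1% Me2SO). Apoptotic cells were scored by acridine orange staining on at least three replicates. Tested concentrations were 0.1–5.0 μM, plus 25 μM for KG-1.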

[5] = Induction of apoptosis in human HL60R cells at 0.1 uM after 24 hrs by acridine orange staining; format: functional; outline: as §2
[6] = Antiproliferative activity against human H292 cells at 2.5 uM after 72 hrs by MTT assay; format: functional; settings: NCI-H292, 72 h; outline: as §1
[7] = Induction of apoptosis in human HL60R cells at 1.0 uM after 24 hrs by acridine orange staining; format: functional; outline: as §2
[8] = Antiproliferative activity against human KG1 AML cells at 5 uM after 48 hrs by MTT assay; format: functional; settings: in the assay text read “by hemocytometer cell counting” for “by MTT assay”
Outline: (§3)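 KG-1 cells in 5% FBS medium attached overnight, then treated 48 h with analogue in Me2SO or Me2SO alone (final 0.1%). Cells were harvested and counted by hemocytometer in triplicate wells. Highest concentration evaluated was 5 μM.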

MDA-MB-231 [9] = assay: Induction of apoptosis in human MDA-MB-231 cells at 1.0 uM after 96 hrs by acridine orange staining; format: functional; outline: as §2
KG-1 [10] = assay: Induction of apoptosis in human KG1 cells at 1.0 uM […] by acridine orange staining; format: functional
KG-1 [11] = assay: Induction of apoptosis in human KG1 cells after 48 hrs by acridine orange staining; format: functional, cell-based; settings: KG-1, 48 h
DU-145 [12] = assay: Antiproliferative activity against human DU145 cells after 72 hrs by MTT assay; format: functional, cell-based; settings: DU-145, 72 h; outline: as §1
KG-1 [13] = assay: Induction of apoptosis in human KG1 cells at 5.0 uM […] by acridine orange staining; format: functional
DU-145 [14] = assay: Antiproliferative activity against human DU145 cells at 2.5 uM after 72 hrs by MTT assay; format: functional; settings: DU-145, 72 h; outline: as §1
[15] = molecular target: T2, Nuclear receptor subfamily 0 group B member 2 (Homo sapiens, UniProt Q15466); assay: Displacement of [5,5'-3H2]AHPN from human recombinant GST-SHP by liquid scintillation counting relative to 3-Cl-AHPC
T2 sequence (Q15466 whole entry): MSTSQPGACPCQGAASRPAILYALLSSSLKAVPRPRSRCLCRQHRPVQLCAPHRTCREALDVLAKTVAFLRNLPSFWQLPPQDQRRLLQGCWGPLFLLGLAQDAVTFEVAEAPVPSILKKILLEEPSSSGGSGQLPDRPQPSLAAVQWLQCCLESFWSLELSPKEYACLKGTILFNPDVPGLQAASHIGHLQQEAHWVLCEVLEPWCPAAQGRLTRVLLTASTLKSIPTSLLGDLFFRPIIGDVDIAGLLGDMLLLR
Outline: (§4)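 Recombinant GST–human SHP was bound to glutathione–Sepharose beads and incubated 2 h with 5 nM [5,5′-3H2]AHPN with or without competitor (1.0, 5.0 or 50 μM). Beads were washed twice and counted. Displacement was expressed relative to 50 μM 3-Cl-AHPC set as 100%.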

[16] = Antiproliferative activity against human KG1 AML cells after 48 hrs by MTT assay; format: functional, cell-based; settings: in the assay text read “by hemocytometer cell counting” for “by MTT assay”; outline: as §3
MDA-MB-231 [17] = assay: Antiproliferative activity against human MDA-MB-231 cells after 72 hrs by MTT assay; format: functional, cell-based; settings: MDA-MB-231, 72 h; outline: as §1
[18] = molecular target: T3, Nuclear receptor subfamily 0 group B member 2 (Homo sapiens) (UniProt Q15466); assay: Displacement of [5,5'-3H2]AHPN from human recombinant GST-SHP at 50 uM by liquid scintillation counting relative to 3-Cl-AHPC; outline: as §4
T3 sequence (whole entry): T2 sequence (Q15466 whole entry)

[19] = Antiproliferative activity against human H292 cells at 10 uM after 72 hrs by MTT assay; format: functional; settings: NCI-H292, 72 h; outline: as §1
DU-145 [20] = assay: Antiproliferative activity against human DU145 cells at 10 uM after 72 hrs by MTT assay; format: functional; settings: DU-145, 72 h; outline: as §1
MDA-MB-231 [21] = assay: Antiproliferative activity against human MDA-MB-231 cells at 10 uM after 72 hrs by MTT assay; format: functional; settings: MDA-MB-231, 72 h; outline: as §1
[22] = Antiproliferative activity against human H292 cells at 5 uM after 72 hrs by MTT assay; format: functional; settings: NCI-H292, 72 h; outline: as §1
DU-145 [23] = assay: Antiproliferative activity against human DU145 cells at 5 uM after 72 hrs by MTT assay; format: functional; settings: DU-145, 72 h; outline: as §1
MDA-MB-231 [24] = assay: Antiproliferative activity against human MDA-MB-231 cells at 5 uM after 72 hrs by MTT assay; format: functional; settings: MDA-MB-231, 72 h; outline: as §1
KG-1 [25] = assay: Induction of apoptosis in human KG1 cells at 25 uM […] by acridine orange staining; format: functional
[26] = Growth inhibition of human HL60R cells at 1.0 uM after 24 hrs by hemocytometer; format: functional; settings: read-out: GI
Outline: (§5)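 HL-60R cells in medium with 5% FBS attached overnight, then received analogue in Me2SO or vehicle (final Me2SO 0.1%) for 24 h. Cells were harvested and counted in triplicate wells with a hemocytometer.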

[27] = Growth inhibition of HMVE cells after 72 hrs by alamar blue method; format: cell-based; settings: Homo sapiens
[28] = Growth inhibition of human HL60R cells at 0.1 uM after 24 hrs by hemocytometer; format: functional; settings: read-out: GI; outline: as §5
[29] = Growth inhibition of HMVE cells at 0.5 uM after 72 hrs by alamar blue method; format: cell-based; settings: human, HMVE cells; read-out: GI
DU-145 [30] = assay: Antiproliferative activity against human DU145 cells at 100 uM after 72 hrs by MTT assay; format: functional; settings: DU-145, 72 h; outline: as §1
[31] = Antiproliferative activity against human H292 cells at 100 uM after 72 hrs by MTT assay; format: functional; settings: NCI-H292, 72 h; outline: as §1
MDA-MB-231 [32] = assay: Antiproliferative activity against human MDA-MB-231 cells at 100 uM after 72 hrs by MTT assay; format: functional; settings: MDA-MB-231, 72 h; outline: as §1

SMILES | IC50 [2] [µM] | IC50 [3] [µM] | Activity (MDA-MB-231 [4]) [%] | Activity [5] [%] | Activity [7] [%] | Activity [8] [%] | Activity (MDA-MB-231 [9]) [%] | Activity (KG-1 [10]) [%] | IC50 (KG-1 [11]) [µM] | IC50 (DU-145 [12]) [µM] | Activity (KG-1 [13]) [%] | IC50 [15] [µM] | IC50 [16] [µM] | IC50 (MDA-MB-231 [17]) [µM] | Activity [18] [%] | inhibition at 10 µM [19] [%] | inhibition at 10 µM (DU-145 [20]) [%] | inhibition at 10 µM (MDA-MB-231 [21]) [%] | also measured
O=C(O)/C=C/c1ccc(-c2ccc(O)c(C34CC5CC(CC(C5)C3)C4)c2)c(Cl)c1 | 2.1 | 0.4 | 43 | 51 | 94 | 67 | 31 | 30 | 4.2 | 0.48 | 55 | 2.5 | 1.4 | 0.95 |  |  |  |  | inhibition at 2.5 µM (MDA-MB-231 [1]): 63%; inhibition at 2.5 µM [6]: 92%; inhibition at 2.5 µM (DU-145 [14]): 85%
O=C(O)/C=C/c1ccc(-c2ccc(O)c(C34CC5CC(CC3C5)C4)c2)c(Cl)c1 | 3.91 | 6.8 |  |  |  | 94 |  | 2 | 230 | 7.9 | 16 |  | 0.92 | 9.8 | 85 | 69 | 59 | 51 | 
CCC(CC)(CC)c1cc(-c2ccc(/C=C/C(=O)O)cc2Cl)ccc1O | 5.37 | > 5 |  |  |  | 0 |  | 3 |  | > 5 | 4 | 8 | > 5 | > 5 | 90 |  |  |  | inhibition at 5 µM [22]: 5%; inhibition at 5 µM (DU-145 [23]): 2%; inhibition at 5 µM (MDA-MB-231 [24]): 2%; Activity (KG-1 [25]): 14%
O=C(O)c1ccc2cc(-c3cccc(C45CC6CC(CC(C6)C4)C5)c3)ccc2c1 |  |  | 7 | 2 | 2 |  | 2 |  |  |  |  |  |  |  |  |  |  |  | inhibition of growth at 1 µM [26]: 8%; IC50 [27]: > 0.5 µM; inhibition of growth at 0.1 µM [28]: 4%; inhibition at 72 h, 0.5 µM [29]: 36%
O=C(O)/C=C/c1ccc(-c2ccc(F)cc2)c(Cl)c1 | 500 | 47 |  |  |  | 7 |  | 0 |  | > 100 | 0 |  | > 5 | > 100 |  | 18 | 15 | 0 | inhibition at 100 µM (DU-145 [30]): 23%; inhibition at 100 µM [31]: 60%; inhibition at 100 µM (MDA-MB-231 [32]): 9%
